From ChEMBL document CHEMBL4325827, “Bifidenone: Structure-Activity Relationship and Advanced Preclinical Candidate” (J Med Chem, 2018)
Activity calls are given as the source filed them. The rule behind the calls is not given here.

Legend:
[1] = Toxicity in Crl:NU(NCr)-Foxn1 nu mouse xenografted with human LOX-IMVI cells assessed as maximum body weight loss at 30 mg/kg, ip qd administered for 7 consecutive days measured after 5 days post dose relative to control; type: organism-based; details: in vivo, 120 h
Procedure, shortened: (§1)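 Female athymic nude mice bearing subcutaneous xenografts, started from cultured cells (NCI-H460, Calu-6, NCI-H69, LOX-IMVI) or from serially passaged tumour fragments (NCI-H522). Mice were grouped into vehicle and treatment arms at tumour volumes of about 75-200 mm3. Dosing was ip at 5-10 mL/kg in 22% ethanol, 38% PEG400, 40% 20 mM Na citrate pH 5.0. Caliper volumes were taken as (length × width2)/2. Treated and control delta weights were median tumour weight minus staging-day median.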

Tubulin (Sus scrofa) = Tubulin (Sus scrofa) (UniProt P02554+P02550); experiment: Inhibition of pig tubulin polymerization at 10 uM measured at 1 min intervals for 60 mins; type: protein assay
Tubulin (Sus scrofa), sequence (P02550 whole entry, looked up): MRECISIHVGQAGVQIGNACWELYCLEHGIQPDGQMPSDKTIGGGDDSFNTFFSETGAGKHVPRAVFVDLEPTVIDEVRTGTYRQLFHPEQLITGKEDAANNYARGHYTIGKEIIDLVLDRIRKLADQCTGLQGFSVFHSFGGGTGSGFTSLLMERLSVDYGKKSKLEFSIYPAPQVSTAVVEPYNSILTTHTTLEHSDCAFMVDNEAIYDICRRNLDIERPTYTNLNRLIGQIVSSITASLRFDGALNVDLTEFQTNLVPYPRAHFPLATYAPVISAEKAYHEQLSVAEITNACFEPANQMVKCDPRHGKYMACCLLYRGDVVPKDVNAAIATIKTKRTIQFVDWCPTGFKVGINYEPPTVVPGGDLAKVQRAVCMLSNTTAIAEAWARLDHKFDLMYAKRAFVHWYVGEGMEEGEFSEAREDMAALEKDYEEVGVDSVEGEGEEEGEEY
Tubulin (Sus scrofa), sequence (P02554 whole entry, looked up): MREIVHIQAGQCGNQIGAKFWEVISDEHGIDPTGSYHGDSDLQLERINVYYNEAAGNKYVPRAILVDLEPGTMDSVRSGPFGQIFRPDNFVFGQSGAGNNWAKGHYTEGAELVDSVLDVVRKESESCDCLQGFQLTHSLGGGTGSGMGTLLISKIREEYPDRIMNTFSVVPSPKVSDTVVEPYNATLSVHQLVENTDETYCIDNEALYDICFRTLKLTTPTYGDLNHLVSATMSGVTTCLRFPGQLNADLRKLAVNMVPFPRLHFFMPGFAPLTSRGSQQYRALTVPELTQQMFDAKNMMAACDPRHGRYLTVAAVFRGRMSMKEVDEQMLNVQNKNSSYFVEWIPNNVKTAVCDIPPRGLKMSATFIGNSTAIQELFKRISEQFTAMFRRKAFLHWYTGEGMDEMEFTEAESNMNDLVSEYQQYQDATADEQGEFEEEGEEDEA
Procedure, shortened: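 Polymerization assay using porcine tubulin.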

[2] = Toxicity in Crl:NU(NCr)-Foxn1 nu mouse xenografted with human NCI-H69 cells assessed as mortality at 70 mg/kg, ip dosed on day 1 followed by 4 days rest and subsequently dosed at 70 mg/kg, ip qd administered for 3 consecutive days followed by 2 days of rest for 2 cycles; type: organism-based; details: in vivo
Procedure, shortened: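 Female athymic nude mice bearing subcutaneous xenografts started from cultured human tumor cells. Mice were split into vehicle and treatment groups once tumors reached about 75-200 mm3. Dosing was ip at 5-10 mL/kg in 22% ethanol, 38% PEG400, 40% 20 mM Na citrate pH 5.0. Deaths per group were recorded alongside maximum mean bodyweight loss.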

[3] = Toxicity in Crl:NU(NCr)-Foxn1 nu mouse xenografted with human NCI-H460 cells assessed as maximum body weight loss at 40 mg/kg, ip qd administered for 3 consecutive days followed by 2 days of rest for 3 cycles measured after 7 days post dose relative to control; type: organism-based; details: in vivo, 168 h; procedure, shortened: as §1
SF-295 = experiment: Antiproliferative activity against taxane-resistant human SF295 cells after 72 hrs by CellTiter 96 aqueous nonradioactive cell proliferation assay; type: functional, cell-based; details: SF-295, 72 h
Procedure, shortened: (§2)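 Antiproliferation in cultured tumour cells, at least 3 replicate wells per concentration per experiment. NCI-H460 came from ATCC. M14, NCI/ADR-RES, OVCAR-4, HCT-15, ACHN and SF-295 came from the National Cancer Institute. IC50 reported from single experiments where no SD is given.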

[4] = Toxicity in Crl:NU(NCr)-Foxn1 nu mouse xenografted with human […] cells assessed as mortality at 40 mg/kg, ip qd administered for 3 consecutive days followed by 2 days of rest for 3 cycles; type: organism-based; details: in vivo, 48 h
Procedure, shortened: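 Female athymic nude mice bearing subcutaneous NCI-H522 xenografts started from tumor fragments kept by continuous in vivo passage. Mice were grouped once tumors reached about 75-200 mm3. Dosing was ip at 5-10 mL/kg in 22% ethanol, 38% PEG400, 40% 20 mM Na citrate pH 5.0. Deaths per group were recorded with maximum mean bodyweight loss.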

NCI-H522 = experiment: Antitumor activity against human NCI-H522 cells xenografted in Crl:NU(NCr)-Foxn1 nu mouse assessed as tumor growth inhibition at 60 mg/kg, ip qd administered for 3 consecutive days followed by 2 days of rest for 3 cycles relative to control; type: functional; details: 48 h, read-out: TGI; procedure, shortened: as §1
NCI-H69 = experiment: Antitumor activity against human NCI-H69 cells xenografted in Crl:NU(NCr)-Foxn1 nu mouse assessed as tumor growth inhibition at 70 mg/kg, ip dosed on day 1 followed by 4 days rest and subsequently dosed at 70 mg/kg, ip qd administered for 3 consecutive days followed by 2 days of rest for 2 cycles relative to control; type: functional; details: read-out: TGI; procedure, shortened: as §1
M14 = experiment: Antiproliferative activity against human M14 cells after 72 hrs by CellTiter 96 aqueous nonradioactive cell proliferation assay; type: functional, cell-based; details: M14, 72 h; procedure, shortened: as §2

C=CC[C@H]1C[C@]2([C@H](C)Cc3cc(O)c(OC)cc3F)OCOC2=CC1=O
Activity [1]: 9%
inhibition (Tubulin (Sus scrofa)): Active
Activity [2]: Non-Toxic
Activity [3]: 7%
IC50 (SF-295): 9.6 nM
Activity [4]: Non-Toxic
inhibition in vivo at 60 mg/kg (NCI-H522): 82%
inhibition in vivo at 70 mg/kg (NCI-H69): 84%
IC50 (M14): 17 nM
